Assay results reported in PMC5940653 (Leukemia, 2018).

Test system: STAT3/5 phosphorylation in NK-S1 cells
Assay: Wash-out assay
Type: cell-based
Details: NK-S1, 1.0 μM pre-treatment for 2 h
Summary of the method: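 NK-S1 cells were grown in DMEM with 10% FBS and 10% equine serum, seeded at 2.5 × 10^6 per well, and exposed to 1.0 µM test compound or DMSO for 2 h. Cells were washed twice in PBS and resuspended in complete medium without inhibitor. They were harvested at washout and 0.5, 1, 2 and 4 h later. Phospho- and total STAT3/5 were immunoblotted, 15 μg protein per lane.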

Q: How did the “recovery of phosphorylated STAT3/5 activity post inhibitor washout” value turn out when C[C@@H]1CCN(C(=O)CC#N)C[C@@H]1N(C)c1ncnc2[nH]ccc12 [Tofacitinib] was run?
A: within half an hour
